From ChEMBL document CHEMBL3414569, “Amino acid modified xanthone derivatives: novel, highly promising membrane-active antimicrobials for multidrug-resistant Gram-positive bacterial infections” (J Med Chem, 2015)
In brackets after ≈: the same amount, converted by molar mass. Activity calls are given as the source filed them. The rule behind the calls is not given here.

Assays:
Staphylococcus aureus [1] = assay: Antimicrobial activity against Staphylococcus aureus DM4001 by broth macrodilution method; format: functional
Outline: (§1)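 Broth macrodilution MIC in Mueller Hinton broth following CLSI guidelines. Inoculum was prepared by direct colony suspension from an 18−20 h tryptic soy agar plate.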

Bacillus cereus = assay: Antimicrobial activity against Bacillus cereus ATCC 11778 by broth macrodilution method; format: functional
Outline: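 CLSI broth macrodilution in Mueller Hinton broth. Inoculum was made by direct colony suspension from colonies on an 18−20 h tryptic soy agar plate. The value is the MIC.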

[2] = Induction of hemolysis in New Zealand white rabbit RBC after 1 hr; format: cell-based, Oryctolagus cuniculus, Erythrocyte; conditions: New Zealand white, red blood cells (RBC)
Outline: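 Fresh red blood cells isolated from New Zealand white rabbits. Lysis measured over a compound concentration series; HC50 taken as the concentration lysing 50% of RBCs.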

Staphylococcus aureus [3] = assay: Antimicrobial activity against methicillin resistant Staphylococcus aureus DM21455 by broth macrodilution method; format: functional; outline: as §1
Staphylococcus aureus [4] = assay: Antimicrobial activity against methicillin resistant Staphylococcus aureus DM09809R by broth macrodilution method; format: functional; outline: as §1
Staphylococcus aureus [5] = assay: Antimicrobial activity against Staphylococcus aureus ATCC 29213 in presence of 4% BSA by broth macrodilution method; format: functional
Outline: (§2)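 MIC by CLSI broth macrodilution in Mueller Hinton broth, with BSA added to the bacterial suspension at a final 4% w/v. Inoculum was made by direct colony suspension from an 18−20 h tryptic soy agar plate.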

[6] = Selectivity index, ratio of HC50 for induction of hemolysis in New Zealand white rabbit RBC to MIC for Staphylococcus aureus DM09809R
Staphylococcus aureus [7] = assay: Antimicrobial activity against methicillin resistant Staphylococcus aureus DM21455 in absence of 4% BSA by broth macrodilution method; format: functional; outline: as §1
Staphylococcus aureus [8] = assay: Antimicrobial activity against methicillin resistant Staphylococcus aureus DM21455 in presence of 4% BSA by broth macrodilution method; format: functional; outline: as §2
Staphylococcus aureus [9] = assay: Antimicrobial activity against Staphylococcus aureus ATCC 29213 in absence of 4% BSA by broth macrodilution method; format: functional; outline: as §1
[10] = Selectivity index, ratio of HC50 for induction of hemolysis in New Zealand white rabbit RBC to MIC for Bacillus cereus ATCC 11778
[11] = Selectivity index, ratio of HC50 for induction of hemolysis in New Zealand white rabbit RBC to MIC for Staphylococcus aureus DM4001
[12] = Selectivity index, ratio of HC50 for induction of hemolysis in New Zealand white rabbit RBC to MIC for Staphylococcus aureus DM21455
[13] = Retention time of the compound; format: physicochemical
Outline: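 Reverse-phase HPLC of 20 μL injections of a 10 μg/mL sample at 1 mL/min. Gradient: 5−55% ACN over 5 min, then 55−95% over 15 min.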

Enterococcus [14] = assay: Bactericidal activity against vancomycin-resistant Enterococcus isolates assessed as reduction in bacterial count 2048 ug/mL after 2 hrs by cell counting based time assay; format: functional, organism-based
Outline: (§3)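 Time-kill at 35 °C with colonies taken from an 18−20 h tryptic soy agar plate and suspended in CA-MHB at 10^5−10^6 CFU/mL, then drug added. Aliquots taken at set times were diluted 10-fold serially in D/E neutralization broth, spread on tryptic soy agar, incubated 48−72 h at 35 °C, and colonies counted. Strains: MRSA DM21455, vanA and vanB VRE.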

Staphylococcus aureus [15] = assay: Bactericidal activity against Staphylococcus aureus DM21455 assessed as reduction in bacterial count 2048 ug/mL after 2 hrs by cell counting based time assay; format: functional, organism-based; outline: as §3
Enterococcus [16] = assay: Bactericidal activity against vancomycin-resistant Enterococcus isolates assessed as reduction in bacterial count 2048 ug/mL after 24 hrs by cell counting based time assay; format: functional, organism-based; outline: as §3
Staphylococcus aureus [17] = assay: Bactericidal activity against Staphylococcus aureus DM21455 assessed as reduction in bacterial count 2048 ug/mL after 24 hrs by cell counting based time assay; format: functional, organism-based; outline: as §3
Listeria monocytogenes = assay: Antimicrobial activity against Listeria monocytogenes isolates by broth macrodilution method; format: functional
Enterococcus [18] = assay: Antimicrobial activity against vancomycin-sensitive Enterococcus isolates by broth macrodilution method; format: functional
Corynebacterium jeikeium = assay: Antimicrobial activity against Corynebacterium jeikeium isolates by broth macrodilution method; format: functional
Enterococcus [19] = assay: Antimicrobial activity against vancomycin-resistant Enterococcus isolates by broth macrodilution method; format: functional
Streptococcus = assay: Antimicrobial activity against Streptococcus isolates by broth macrodilution method; format: functional

Row | Molecule | MIC (Staphylococcus aureus [1]) | MIC (Bacillus cereus) | HC50 at 1 h [2] | MIC (Staphylococcus aureus [3]) | MIC (Staphylococcus aureus [4]) | Selectivity Index [6] | Selectivity Index [10] | Selectivity Index [11] | Selectivity Index [12] | further results
1 | CCN(CC)CCCCOc1ccc2c(=O)c3c(O)cc(OCCCCN(CC)CC)cc3oc2c1 | > 50 µg/mL |  |  |  |  |  |  |  |  | 
2 | COC(=O)C(Cc1cnc[nH]1)NC(=O)COc1cc2oc3cc(OCC(=O)NC(Cc4cnc[nH]4)C(=O)OC)c(OC)c(CC=C(C)C)c3c(=O)c2c(O)c1CC=C(C)C (centres undefined) | > 50 µg/mL | > 50 µg/mL | > 400 µg/mL | > 50 µg/mL | > 50 µg/mL |  |  |  |  | 
3 | COC(=O)C(CCCCN)NC(=O)COc1cc2oc3cc(OCC(=O)NC(CCCCN)C(=O)OC)c(OC)c(CC=C(C)C)c3c(=O)c2c(O)c1CC=C(C)C (centres undefined) | 6 µg/mL (≈ 7.4 µM) | 12 µg/mL (≈ 14.8 µM) | 39 µg/mL | 12 µg/mL (≈ 14.8 µM) | 6 µg/mL (≈ 7.4 µM) |  |  |  |  | 
4 | H-GIGKFLKKAKKFGKAFVKILKK-NH2 [PEXIGANAN] | 12.5 µg/mL | 12.5 µg/mL | 120 µg/mL | 12.5 µg/mL | 25 µg/mL | 2 | 2 | 2 | 2 | MIC (Staphylococcus aureus [5]): 200 µg/mL; MIC (Staphylococcus aureus [7]): 12.5 µg/mL; MIC (Staphylococcus aureus [8]): 200 µg/mL; MIC (Staphylococcus aureus [9]): 12.5 µg/mL
5 | O=c1c2ccc(O)cc2oc2cc(O)cc(O)c12 | > 50 µg/mL |  |  |  |  |  |  |  |  | 
6 | N=C(N)NCCCCC(=O)Nc1cc(C(F)(F)F)cc(NC(=O)c2cc(C(=O)Nc3cc(C(F)(F)F)cc(NC(=O)CCCCNC(=N)N)c3O[C@@H]3CCNC3)ncn2)c1O[C@@H]1CCNC1 [BRILACIDIN] | 4 µg/mL (≈ 4.27 µM) | 4 µg/mL (≈ 4.27 µM) | 175 µg/mL | 4 µg/mL (≈ 4.27 µM) | 4 µg/mL (≈ 4.27 µM) | 44 | 44 | 44 | 44 | 
7 | COc1c(OCC(=O)N[C@@H](CCCNC(=N)N)C(N)=O)cc2oc3cc(OCC(=O)N[C@@H](CCCNC(=N)N)C(N)=O)c(CC=C(C)C)c(O)c3c(=O)c2c1CC=C(C)C | 6 µg/mL (≈ 7.17 µM) | 6 µg/mL (≈ 7.17 µM) | 128 µg/mL | 1 µg/mL (≈ 1.19 µM) | 6 µg/mL (≈ 7.17 µM) | 13 | 13 | 13 | 128 | Retention_time [13]: 7.4 min
8 | CN[C@H](CC(C)C)C(=O)N[C@H]1C(=O)N[C@@H](CC(N)=O)C(=O)N[C@H]2C(=O)N[C@H]3C(=O)N[C@H](C(=O)N[C@H](C(=O)O)c4cc(O)cc(O)c4-c4cc3ccc4O)[C@H](O)c3ccc(c(Cl)c3)Oc3cc2cc(c3O[C@@H]2O[C@H](CO)[C@@H](O)[C@H](O)[C@H]2O[C@H]2C[C@](C)(N)[C@H](O)[C@H](C)O2)Oc2ccc(cc2Cl)[C@H]1O [VANCOMYCIN] |  |  |  |  |  |  |  |  |  | MIC (Staphylococcus aureus [5]): 1.56 µg/mL; Activity (Enterococcus [14]): inactive; MIC (Staphylococcus aureus [7]): 0.78 µg/mL (≈ 0.538 µM); MIC (Staphylococcus aureus [8]): 0.78 µg/mL; Activity (Staphylococcus aureus [15]): inactive; Activity (Enterococcus [16]): inactive; MIC (Staphylococcus aureus [9]): 0.78 µg/mL (≈ 0.538 µM); Activity (Staphylococcus aureus [17]): inactive; MIC (Listeria monocytogenes): 0.5 µg/mL (≈ 0.345 µM); MIC (Enterococcus [18]): 1 µg/mL (≈ 0.69 µM); MIC (Corynebacterium jeikeium): 0.5 µg/mL (≈ 0.345 µM); MIC (Enterococcus [19]): 8 µg/mL (≈ 5.52 µM); MIC (Streptococcus): 0.5 µg/mL (≈ 0.345 µM)
9 | COc1c(O)cc2oc3cc(O)c(CCC(C)C)c(O)c3c(=O)c2c1CCC(C)C | 50 µg/mL (≈ 121 µM) |  |  |  |  |  |  |  |  | 
10 | CCN(CC)CCCCOc1cc2oc3cc(OCCCCN(CC)CC)c(OC)c(CCC(C)C)c3c(=O)c2c(O)c1CCC(C)C | 3 µg/mL (≈ 4.48 µM) |  |  |  |  |  |  |  |  | 
